{
  "source": "ChEMBL document CHEMBL1142204",
  "about": "“Cathepsin A is the major hydrolase catalyzing the intracellular hydrolysis of the antiretroviral nucleotide phosphonoamidate prodrugs GS-7340 and GS-9131” (Antimicrob Agents Chemother, 2007)",
  "key": {"[1]": {"target": "T1, Lysosomal protective protein (Homo sapiens) (UniProt P10619)", "T1 sequence (whole entry)": "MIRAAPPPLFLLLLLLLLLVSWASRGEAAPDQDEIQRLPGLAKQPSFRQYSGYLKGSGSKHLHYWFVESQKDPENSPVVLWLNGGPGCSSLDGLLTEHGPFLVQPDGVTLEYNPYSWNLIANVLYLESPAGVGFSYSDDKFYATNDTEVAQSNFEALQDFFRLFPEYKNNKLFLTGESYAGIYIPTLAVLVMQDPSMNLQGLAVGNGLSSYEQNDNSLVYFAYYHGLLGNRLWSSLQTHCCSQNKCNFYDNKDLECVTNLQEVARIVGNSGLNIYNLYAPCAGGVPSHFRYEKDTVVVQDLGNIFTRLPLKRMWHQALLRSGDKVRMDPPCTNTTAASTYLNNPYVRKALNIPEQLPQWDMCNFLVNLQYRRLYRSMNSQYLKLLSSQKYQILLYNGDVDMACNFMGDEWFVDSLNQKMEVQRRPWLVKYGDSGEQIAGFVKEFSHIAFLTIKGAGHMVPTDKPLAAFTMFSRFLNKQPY", "experiment": "Activity of purified human PBMCs Cat A from leukopheresis patient in Con A pool", "outline": "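Hydrolase purified from fresh human leukopheresis PBMCs (NP-40 extract; Source Q15, butyl Sepharose HIC, then ConA chromatography). Protein by Bradford; specific activity (pmol/min/μg) corrected for estimated 29-kDa catalytic subunit fraction.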"}, "Homo sapiens [2]": {"organism": "Homo sapiens", "experiment": "Activity of human PBMCs prodrug hydrolase from leukopheresis patient in BS-HIC pool"}, "Homo sapiens [3]": {"organism": "Homo sapiens", "experiment": "Activity of human PBMCs prodrug hydrolase from leukopheresis patient in Q15 pool"}, "Homo sapiens [4]": {"organism": "Homo sapiens", "experiment": "Activity of crude extract human PBMCs prodrug hydrolase from leukopheresis patient"}},
  "data": [
    {"smiles": "CC(C)OC(=O)[C@H](C)N[P@](=O)(CO[C@H](C)Cn1cnc2c(N)ncnc21)Oc1ccccc1", "values": [
      {"measurement": "Activity", "setting": "[1]", "result": 35000, "unit": "pmol/min/µg"},
      {"measurement": "Activity", "setting": "Homo sapiens [2]", "result": 730, "unit": "pmol/min/µg"},
      {"measurement": "Activity", "setting": "Homo sapiens [3]", "result": 112, "unit": "pmol/min/µg"},
      {"measurement": "Activity", "setting": "Homo sapiens [4]", "result": 16, "unit": "pmol/min/µg"}
    ]}
  ]
}
